A selection: hits, their analogues and other compounds. The true share with any hit is near 2.6%.
SENP1 inh – SENP1 (human) catalytic domain inhibition | inhibition, % at 10 µM | actives 0.21% (n = 360,000) | recombinant SENP1 catalytic domain, CyPet-SUMO1-YPet FRET cleavage;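 active = inhibition at least 30% at 10 µM, raw YFP signal under a set limit, fluorescence ratio 0.5 to 1.5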;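 note: 0% = enzyme with DMSO and 100% = no enzyme wells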
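Test system: hSENP1 catalytic domain, recombinant; Amount: 20 pM final SENP1 enzyme; Medium: Tris pH 8 buffer plus EDTA, NaCl, BME, BSA, NP40, catalase; Schedule: 50 min enzyme reaction, room temperature, light-protected; Technique: FRET fluorescence in CFP and YFP emission channels; Controls: no-enzyme wells low, DMSO-plus-enzyme wells high control.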
Platelet DG rel – modulates dense granule release in human platelets. actives 0.22% (n = 300,000). human platelet-rich plasma, SFLLRN dense granule ATP release, luminescence. AID 1663. inhibition, %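 (compounds screened at 7.5 µM in platelet-rich plasma)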;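 active = mean replicate score, as percent of positive control, at or above 50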
SENP8 block-1 – SENP8 (human) protease inhibition | Q96LD8 | actives 0.64% (n = 360,000) | recombinant SENP8, Nedd8 substrate fluorescence | inhibition, % at 20 µM; in the data active = inhibition mostly above about 40%, no sharp cut-off; inactive = mostly below about 27%
SENP8 block-2 – inhibitors of human SENP8 protease; AID 2540; actives 1.2% (n = 330,000); inhibition, % at 10 µM; purified SENP8, Z-RLRGG-aminoluciferin cleavage, luminescence; in the data active = inhibition above about 50%
SENP6 inh – inhibitors of human SENP6 protease; inhibition, % at 10 µM; actives 1.8% (n = 330,000); Q9GZR1; Recombinant SENP6 catalytic domain, aminoluciferin luminescence; AID 2599;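 active = inhibition above about 50% at the single tested dose, limit read from the data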;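 note: plate controls were DMSO wells with enzyme for no effect and DMSO wells lacking enzyme for full effect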
Target sequence (Q9GZR1 628-1112 limits assumed): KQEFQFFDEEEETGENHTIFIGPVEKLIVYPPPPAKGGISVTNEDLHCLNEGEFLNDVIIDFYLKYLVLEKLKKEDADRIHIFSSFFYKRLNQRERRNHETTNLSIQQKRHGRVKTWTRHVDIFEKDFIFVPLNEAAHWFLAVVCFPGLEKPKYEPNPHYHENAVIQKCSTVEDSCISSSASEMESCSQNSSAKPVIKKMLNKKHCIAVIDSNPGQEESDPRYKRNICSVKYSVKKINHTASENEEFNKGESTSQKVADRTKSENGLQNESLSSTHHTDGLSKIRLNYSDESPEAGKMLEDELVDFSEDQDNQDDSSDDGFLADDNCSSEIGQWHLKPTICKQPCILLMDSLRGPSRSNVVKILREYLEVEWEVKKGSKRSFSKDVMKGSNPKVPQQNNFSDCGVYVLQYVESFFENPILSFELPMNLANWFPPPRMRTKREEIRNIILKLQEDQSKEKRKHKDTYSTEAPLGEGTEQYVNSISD
SENP7 block – SENP7 protease inhibition; actives 1.5% (n = 330,000); inhibition, % at 5 µM; AID 434973; recombinant SENP7, Z-RLRGG-aminoluciferin luminescence, 40 min; Q9BQF6;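 active = inhibition above about 50% at the single test dose, limit read from the data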;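 note: plate controls were DMSO with enzyme for no effect and no enzyme buffer wells for full effect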
SENP8 conf – human SENP8 inhibition, confirmed. shares compounds with SENP7 block. Recombinant SENP8, Z-RLRGG-aminoluciferin luminescence, 60 min. inhibition, % at 12.5 µM. actives 40% (n = 6,200);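 active = mean inhibition across replicates above about 50%, limit read from the data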
SENP6 confirm – human SENP6 inhibition, confirmed. shares compounds with SENP7 block. recombinant SENP6, Z-RLRGG-aminoluciferin luminescence. inhibition, % at 12.5 µM. actives 58% (n = 6,200)
SENP7 conf – human SENP7 inhibition, confirmed. actives 69% (n = 6,200). shares compounds with SENP7 block. AID 488917. inhibition, % at 12.5 µM. recombinant SENP7, Z-RLRGG-aminoluciferin luminescence, 40 min
Casp3 SENP sel – selectivity test for SENP inhibitors: human caspase-3 inhibition | shares compounds with SENP7 block | purified caspase-3, Z-DEVD-aminoluciferin luminescence, 60 min | inhibition, % at 12.5 µM | actives 60% (n = 6,200) | AID 488918;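 active = mean inhibition above about 50%, limit read from the data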;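 note: plate controls were enzyme with DMSO for no effect and wells without caspase-3 for full effect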
Luc interf – luminescence interference (SENP counter-screen) | Pre-incubated SENP8/Z-RLRGG-aminoluciferin, luciferase luminescence interference | shares compounds with SENP7 block | actives 39% (n = 6,200) | inhibition, % at 12.5 µM;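 active = mean inhibition above about 50% when retested at one dose, limit read from the data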;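 note: plate controls were DMSO wells with completed reaction for no effect and substrate without enzyme for full effect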
* marks the source's active call; other numbers are inactive results; ? = inconclusive; nt = not tested or not shown.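 Rule for the calls, unless noted: active = mean inhibition above about 50% in the one-dose retest (limit read from the data); inactive = the rest.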

SMILES	SENP1 inh	Platelet DG rel	SENP8 block-1	SENP8 block-2	SENP6 inh	SENP7 block	SENP8 conf	SENP6 confirm	SENP7 conf	Casp3 SENP sel	Luc interf
O=C(COc1ccc(Cl)cc1Cl)Nc1cccc(-c2ccc(N3CCOCC3)nn2)c1	0.1	0.7	-23.9	-6.4	1.8	75.7*	8.1	9.1	-2.9	4.7	-1.1
Cn1c2ccccc2c(=O)c2ccc(C#Cc3ccccn3)cc21	nt	-1.0	nt	-12.2	13.1	3.1	nt	nt	nt	nt	nt
CC(=O)c1ccc(NC(=O)/C(Cl)=C/c2ccccc2)cc1	3.0	15.3	5.9	44.7	66.5*	85.1*	12.9	19.3	22.8	20.2	8.3
CCOC(=O)c1c(N)sc(C(=O)Nc2ccccc2)c1C	3.0	43.3	-29.1	73.1*	84.3*	85.0*	-22.7	80.7*	97.4*	83.9*	83.3*
COc1ccc(-n2nnnc2SCC(=O)Nc2nnc(C)s2)cc1OC	1.5	16.6	4.4	-4.4	-0.5	94.8*	-23.6	-16.1	-6.9	-7.7	-4.6
O=c1cc(O)c(-c2ccc(Cl)cc2)c(Cl)[nH]1	-1.0	16.9	3.2	1.7	-3.1	-3.7	nt	nt	nt	nt	nt
Fc1cccc(/C=N/Nc2nccnc2Cl)c1	-1.5	?	-220.4	92.9*	97.1*	98.9*	95.7*	96.4*	102.4*	98.4*	96.4*
C=CCn1c(SCc2nc(N)nc(N3CCCCC3)n2)nnc1-c1ccco1	0.9	3.2	10.3	15.9	1.7	61.0*	-12.0	-7.0	-9.1	0.9	1.5
Cc1ccc(NC2=C(N3CCOCC3)C(=O)c3ccccc3C2=O)cc1	-124.4	-4.5	70.8*	68.4*	79.6*	35.1	71.8*	82.6*	72.4*	87.7*	28.8
CN1CCN(C(=O)CCN2C(=O)/C(=C/c3cccc(Br)c3)SC2=S)CC1	2.3	-1.2	29.1	-5.0	-2.7	6.0	nt	nt	nt	nt	nt
COc1cccc(C(=O)Nc2ccc3ccccc3c2)c1	-1.5	18.3	10.5	86.4*	88.5*	91.4*	-22.1	86.2*	99.0*	73.0*	84.5*
CC(=O)N1CC=C2C(C#N)=C(N)C(C#N)(C#N)[C@H](c3ccoc3)[C@H]2C1	-34.1	1.2	-164.5	-11.3	10.8	-0.8	nt	nt	nt	nt	nt
CC(/C=N/NC(=O)c1cccc(F)c1)=C\c1ccccc1	1.4	-20.1	-2.9	67.4*	83.0*	78.9*	75.9*	77.6*	94.6*	81.5*	71.3*
Cc1ccc(/C=C/C(=O)O)cc1S(=O)(=O)NC1CCS(=O)(=O)C1 (stereo not given)	2.3	-0.9	11.2	0.1	-7.8	0.9	nt	nt	nt	nt	nt
CC(=O)N(C(C)=O)n1c(/C=C/c2ccc([N+](=O)[O-])cc2)nc2ccccc2c1=O	4.6	2.7	-56.3	-4.3	-15.3	3.0	nt	nt	nt	nt	nt
O=C1c2ccccc2CN1c1ccccc1	2.3	-4.7	-1.4	9.3	39.5	38.4	nt	nt	nt	nt	nt
O=C(C(=O)c1ccc(O)cc1)c1ccccc1	2.6	7.5	18.1	0.7	-30.7	10.1	nt	nt	nt	nt	nt
O=C(c1cc([N+](=O)[O-])cc([N+](=O)[O-])c1)N(c1ccccn1)c1ccccn1	2.6	-3.2	20.3	-0.9	10.5	-0.6	nt	nt	nt	nt	nt
CCOc1cc(CNc2ccc3cn[nH]c3c2)ccc1OC	-77.8	8.6	-213.4	53.1*	67.9*	58.6*	10.3	41.1	5.3	-0.4	-4.5
Cc1cccc(C(=O)Nc2nc3ccc(S(C)(=O)=O)cc3s2)c1	3.1	32.1	-80.8	63.3*	75.1*	74.1*	6.9	42.4	88.0*	77.8*	-1.8
